Measured values taken from ChEMBL document CHEMBL1641374, “Synthesis of antiproliferative flavones from calycopterin, major flavonoid of Calycopteris floribunda Lamk” (Bioorg Med Chem, 2011).
pIC50: −log10 of the molar value. Activity calls are given as the source filed them. No cut-off for these calls is given here.

Legend:
HL-60 [1] = assay: Induction of apoptosis in human HL60 cells assessed as late apoptosis cells at 200 nM after24 hrs by annexin-V-PE/7-AAD staining (reference value: 0.2%); format: functional
HL-60 [2] = assay: Induction of apoptosis in human HL60 cells assessed as early apoptosis cells at 200 nM after 48 hrs by annexin-V-PE/7-AAD staining (reference value: 2.5%); format: functional
HL-60 [3] = assay: Induction of apoptosis in human HL60 cells assessed as viable cells at 200 nM after 48 hrs by annexin-V-PE/7-AAD staining (reference value: 97.4%); format: functional; settings: HL-60, 48 h, read-out: Activity
HL-60 [4] = assay: Induction of apoptosis in human HL60 cells assessed as early apoptosis cells at 200 nM after24 hrs by annexin-V-PE/7-AAD staining (reference value: 2.6%); format: functional
HL-60 [5] = assay: Induction of apoptosis in human HL60 cells assessed as viable cells at 200 nM after24 hrs by annexin-V-PE/7-AAD staining (reference value: 97.2%); format: functional; settings: read-out: Activity
HL-60 [6] = assay: Induction of apoptosis in human HL60 cells assessed as late apoptosis cells at 200 nM after 48 hrs by annexin-V-PE/7-AAD staining (reference value: 0.1%); format: functional
KB [7] = assay: Cytotoxicity against human KB cells at 10^-6 M after 72 hrs by MTS assay; format: functional
Outline: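 KB cells in D-MEM with 10% FCS were seeded at 600 cells/well and dosed 24 h later with flavone at 10^-6 M in DMSO. Controls received DMSO at 1% final. After 72 h, MTS was added for 3 h at 37 °C and A490 read in triplicate. Growth inhibition (%) = (1 − OD treated/OD control)×100.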

Ovis aries = species on record: Ovis aries; assay: Inhibition of sheep brain tubulin polymerization after 5 mins
Outline: (§1)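 Sheep brain microtubule proteins were purified by two assembly/disassembly cycles (37 °C/0 °C) in 100 mM MES pH 6.6, 1 mM EGTA, 0.5 mM MgCl2. Polymerization rate was followed by turbidity at 350 nm, with deoxypodophyllotoxin as reference. Compounds were tested at ~2×10^-5 M for % inhibition, with IC50 determined for selected compounds.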

HL-60 [8] = assay: Induction of apoptosis in human HL60 cells assessed as induction of caspase 3/7 activation at 100 uM; format: functional, cell-based
Outline: (§2)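 HL60 cells (20,000/well) were treated 24 and 48 h with compounds in DMSO. Vehicle and doxorubicine served as controls. Fluorescence (ex 360/em 465 nm) was followed over 3 h.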

KB [9] = assay: Induction of cell cycle arrest in human KB cells assessed as accumulation at G2/M phase at 50 nM after 48 hrs by propidium iodide staining-based flow cytometry (reference value: 13.8%); format: functional
A549 = assay: Cytotoxicity against human A549 cells after 72 hrs by MTS assay; format: functional, cell-based; settings: A549, 72 h
KB [10] = assay: Induction of cell cycle arrest in human KB cells assessed as accumulation at G0/G1phase at 50 nM after 48 hrs by propidium iodide staining-based flow cytometry (reference value: 66.6%); format: functional
HCT-116 = assay: Cytotoxicity against human HCT116 cells after 72 hrs by MTS assay; format: functional, cell-based; settings: HCT-116, 72 h
HL-60 [11] = assay: Induction of apoptosis in human HL60 cells assessed as viable cells at 50 nM after24 hrs by annexin-V-PE/7-AAD staining (reference value: 97.2%); format: functional; settings: read-out: Activity
HL-60 [12] = assay: Induction of apoptosis in human HL60 cells assessed as induction of caspase 3/7 activation at 100 nM relative to control; format: functional; outline: as §2
SF-268 = assay: Cytotoxicity against human SF268 cells after 72 hrs by MTS assay; format: functional, cell-based; settings: SF-268, 72 h
HL-60 [13] = assay: Induction of apoptosis in human HL60 cells assessed as viable cells at 50 nM after 48 hrs by annexin-V-PE/7-AAD staining (reference value: 97.4%); format: functional; settings: HL-60, 48 h, read-out: Activity
[14] = Inhibition of sheep brain tubulin polymerization at 2x10'-5 M after 5 mins; set-up: species or system Ovis aries; outline: as §1
HL-60 [15] = assay: Induction of apoptosis in human HL60 cells assessed as early apoptosis cells at 50 nM after 48 hrs by annexin-V-PE/7-AAD staining (reference value: 2.5%); format: functional
HT-29 = assay: Cytotoxicity against human HT-29 cells after 72 hrs by MTS assay; format: functional, cell-based; settings: HT-29, 72 h
HL-60 [16] = assay: Induction of apoptosis in human HL60 cells assessed as late apoptosis cells at 50 nM after24 hrs by annexin-V-PE/7-AAD staining (reference value: 0.2%); format: functional
OVCAR-8 = assay: Cytotoxicity against human OVCAR8 cells after 72 hrs by MTS assay; format: functional, cell-based; settings: OVCAR-8, 72 h
HL-60 [17] = assay: Induction of apoptosis in human HL60 cells assessed as early apoptosis cells at 50 nM after24 hrs by annexin-V-PE/7-AAD staining (reference value: 2.6%); format: functional
KB [18] = assay: Induction of cell cycle arrest in human KB cells assessed as accumulation at S phase at 50 nM after 24 hrs by propidium iodide staining-based flow cytometry (reference value: 6.9%); format: functional
HCT-15 = assay: Cytotoxicity against human HCT15 cells after 72 hrs by MTS assay; format: functional, cell-based; settings: HCT-15, 72 h
HL-60 [19] = assay: Induction of apoptosis in human HL60 cells assessed as late apoptosis cells at 50 nM after 48 hrs by annexin-V-PE/7-AAD staining (reference value: 0.1%); format: functional
KB [20] = assay: Induction of cell cycle arrest in human KB cells assessed as accumulation at S phase at 50 nM after 48 hrs by propidium iodide staining-based flow cytometry (reference value: 18.4%); format: functional
MIA PaCa-2 = assay: Cytotoxicity against human MIAPaCa2 cells after 72 hrs by MTS assay; format: functional, cell-based; settings: MIA PaCa-2, 72 h
PC-3 = assay: Cytotoxicity against human PC3 cells after 72 hrs by MTS assay; format: functional, cell-based; settings: PC-3, 72 h
K562 = assay: Cytotoxicity against human K562 cells after 72 hrs by MTS assay; format: functional, cell-based; settings: K562, 72 h
HepG2 = assay: Cytotoxicity against human HepG2 cells after 72 hrs by MTS assay; format: functional, cell-based; settings: HepG2, 72 h
KB [21] = assay: Induction of cell cycle arrest in human KB cells assessed as accumulation at subG1 phase at 50 nM after 48 hrs by propidium iodide staining-based flow cytometry (reference value: 1.2%); format: functional
KB [22] = assay: Induction of cell cycle arrest in human KB cells assessed as accumulation at G0/G1phase at 50 nM after 24 hrs by propidium iodide staining-based flow cytometry (reference value: 72.9%); format: functional
SK-OV-3 = assay: Cytotoxicity against human SKOV3 cells after 72 hrs by MTS assay; format: functional, cell-based; settings: SK-OV-3, 72 h
KB [23] = assay: Induction of cell cycle arrest in human KB cells assessed as accumulation at subG1 phase at 50 nM after 24 hrs by propidium iodide staining-based flow cytometry (reference value: 0.7%); format: functional
HL-60 [24] = assay: Cytotoxicity against human HL60 cells after 72 hrs by MTS assay; format: functional, cell-based; settings: HL-60, 72 h
[25] = Cytotoxicity against human HL60R cells after 72 hrs by MTS assay; format: functional, cell-based; settings: HL-60, 72 h
KB [26] = assay: Cytotoxicity against human KB cells after 72 hrs by MTS assay; format: functional, cell-based
KB [27] = assay: Induction of cell cycle arrest in human KB cells assessed as accumulation at G2/M phase at 50 nM after 24 hrs by propidium iodide staining-based flow cytometry (reference value: 19.6%); format: functional
[28] = Cytotoxicity against human MCF7/R cells after 72 hrs by MTS assay; format: functional, cell-based; settings: MCF7R
HL-60 [29] = assay: Induction of apoptosis in human HL60 cells assessed as induction of caspase 3/7 activation at 100 uM relative to control; format: functional; outline: as §2

Structure (SMILES): COc1cccc2c1C(=O)c1c(O)c3c(c(O)c1C2=O)C[C@@](O)(C(=O)CO)C[C@@H]3O[C@H]1C[C@H](N)[C@H](O)[C@H](C)O1 [DOXORUBICIN]
- Activity (HL-60 [1]): 1.2%
- Activity (HL-60 [2]): 89.2%
- viability at 0.2 µM (HL-60 [3]): 5.2%
- Activity (HL-60 [4]): 45.9%
- viability at 0.2 µM (HL-60 [5]): 52.8%
- Activity (HL-60 [6]): 5.6%

Structure (SMILES): COc1ccc(-c2oc3c(OC)c(OC)c(OC)c(O)c3c(=O)c2OC)cc1CN
- Activity (KB [7]): <=13%

Structure (SMILES): COc1ccc(-c2oc3c(OC)c(OC)c(OC)c(O)c3c(=O)c2OC)cc1CN(C)C
- Activity (KB [7]): <=13%

Structure (SMILES): COc1c(I)cc(-c2oc3c(OC)c(OC)c(OC)c(O)c3c(=O)c2OC)cc1I
- Activity (KB [7]): <=13%

Structure (SMILES): COc1ccc(-c2oc3c(OC)c(OC)c(OC)c(OC)c3c(=O)c2OC)cc1N
- Activity (KB [7]): 17%
- inhibition (Ovis aries): 5%
- Activity (HL-60 [8]): inactive

Structure (SMILES): COc1ccc(-c2oc3c(OC)c(OC)c(OC)c(O)c3c(=O)c2OC)cc1C#N
- Activity (KB [7]): <=13%

Structure (SMILES): COc1ccc(-c2oc3c(OC)c(OC)c(OC)c(O)c3c(=O)c2OC)cc1N
- Activity (KB [7]): 96%
- Activity (KB [9]): 14%
- pIC50 (A549): 7.49
- Activity (KB [10]): 38.5%
- pIC50 (HCT-116): 7.60
- viability at 0.05 µM (HL-60 [11]): 77.1%
- fold change (FC) (HL-60 [12]): 3.2
- pIC50 (SF-268): 6.40
- viability at 0.05 µM (HL-60 [13]): 60.1%
- pIC50 [14]: 4.89
- Activity (HL-60 [15]): 37.6%
- pIC50 (HT-29): 7.30
- Activity (HL-60 [16]): 2.1%
- pIC50 (OVCAR-8): 6.98
- Activity (HL-60 [17]): 20.7%
- Activity (KB [18]): 19.2%
- pIC50 (HCT-15): 7.92
- Activity (HL-60 [19]): 2.2%
- Activity (KB [20]): 32%
- pIC50 (MIA PaCa-2): 7.48
- pIC50 (PC-3): < 6.00
- pIC50 (K562): 8.05
- pIC50 (HepG2): 7.09
- Activity (KB [21]): 15.5%
- Activity (KB [22]): 39.3%
- pIC50 (SK-OV-3): 7.43
- Activity (KB [23]): 7.3%
- pIC50 (HL-60 [24]): 7.44
- pIC50 [25]: 7.85
- pIC50 (KB [26]): 7.60
- Activity (KB [27]): 34.5%
- pIC50 [28]: 7.47

Structure (SMILES): COc1c(OC)c(O)c2c(=O)c(OC)c(-c3ccc(O)cc3)oc2c1OC [CALYCOPTERIN]
- Activity (KB [7]): 0%

Structure (SMILES): COc1ccc(-c2oc3c(OC)c(OC)c(OC)c(O)c3c(=O)c2OC)cc1 [5-HYDROXYAURANETIN]
- Activity (KB [7]): 73%
- fold change (FC) (HL-60 [29]): 4.5
- inhibition (Ovis aries): 2%
- pIC50 (KB [26]): 6.14

Structure (SMILES): COc1ccc(-c2oc3c(O)c(OC)c(OC)c(O)c3c(=O)c2OC)cc1N
- Activity (KB [7]): 34%
- pIC50 (KB [26]): < 5.00

Structure (SMILES): COc1ccc(-c2oc3c(OC)c(OC)c(O)c(O)c3c(=O)c2OC)cc1N
- Activity (KB [7]): 38%
- pIC50 (KB [26]): 5.00

Structure (SMILES): COc1ccc(-c2oc3c(OC)c(OC)c(OC)c(O)c3c(=O)c2OC)cc1[N+](=O)[O-]
- Activity (KB [7]): 13%
